Measured values from ChEMBL document CHEMBL4190298, “Stereochemistry of a Second Riolozane and Other Diterpenoids from Jatropha dioica” (J Nat Prod, 2017).

Tests used:
[1] = tested on: Human alphaherpesvirus 2; test: Antiviral activity against HSV-2 infected in African green monkey Vero cells assessed as inhibition of virus plaque formation after 72 hrs by Giemsa staining based assay; format: functional, organism-based; conditions: Human alphaherpesvirus 2, Vero
In short: (§1)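 Vero cells (ATCC CRL-1586) were grown in advanced DMEM with 2% FBS at 37 °C and 5% CO2. Wells of 5×10^5 cells were infected with 100 PFU HSV-1 or HSV-2 for 1 h at 37 °C. The supernatant was then replaced with medium containing 1% DMSO, 0.32% IgG and compound at 80, 160 or 320 μM. After 72 h, cells were MeOH-fixed and Giemsa-stained. Mock and acyclovir controls; triplicate.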

[2] = tested on: Human alphaherpesvirus 1; test: Antiviral activity against HSV-1 infected in African green monkey Vero cells assessed as inhibition of virus plaque formation after 72 hrs by Giemsa staining based assay; format: functional, organism-based; conditions: Human alphaherpesvirus 1, Vero; in short: as §1
[3] = Cytotoxicity against African green monkey Vero cells assessed as reduction in cell viability after 3 days by MTT assay; format: cell-based; conditions: chlorocebus sabaeus
In short: (§2)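 Vero cells (ATCC CRL-1586) were grown in advanced DMEM with 2% FBS at 37 °C and 5% CO2 and exposed to compound at 100, 200, 400, 800 or 1600 μM for 3 days. Viability was read by MTT (10 μL of 5 mg/mL stock added). CC50 is the concentration reducing viability by 50% relative to untreated cells, taken as 100%. Triplicate; mean ± SD.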

[4] = Selectivity index, ratio of CC50 for African green monkey Vero cells to IC50 for HSV-2 infected in African green monkey Vero cells; format: toxicity; conditions: HSV-2 infected Vero cells, read-out: Ratio CC50/IC50
[5] = Selectivity index, ratio of CC50 for African green monkey Vero cells to IC50 for HSV-1 infected in African green monkey Vero cells; format: toxicity; conditions: HSV-1 infected Vero cells, read-out: Ratio CC50/IC50
[6] = tested on: Human alphaherpesvirus 1; test: Antiviral activity against HSV-1 infected in African green monkey Vero cells assessed as inhibition of virus plaque formation; format: functional, organism-based; conditions: Human alphaherpesvirus 1, Vero; in short: as §1
[7] = tested on: Human alphaherpesvirus 2; test: Antiviral activity against HSV-2 infected in African green monkey Vero cells assessed as inhibition of virus plaque formation; format: functional, organism-based; conditions: Human alphaherpesvirus 2, Vero; in short: as §1
[8] = Cytotoxicity against African green monkey Vero cells; format: cell-based; conditions: chlorocebus sabaeus; in short: as §2

Row | SMILES | IC50 [1] [µM] | IC50 [2] [µM] | CC50 at 72 h [3] [µM] | selectivity ratio [4] | selectivity ratio [5] | IC50 [6] [µM] | IC50 [7] [µM] | CC50 [8] [µM]
1 | C/C1=C/[C@]23O[C@H]2[C@H](C)C[C@@H]3C(=O)[C@]2(C)C(=O)CC(C)(C)[C@H]2CC1=O | > 303 | > 303 | > 1520 |  |  |  |  | 
2 | C[C@@H]1CC2=C(C1)[C@@H]([C@@]1(C)C(=O)C[C@H]3[C@@H](C1=O)C3(C)C)[C@@H](C)C2=O | 172 | 180 | 584 | 3.4 | 3.2 |  |  | 
3 | C[C@@H]1CC2=C(C1)[C@@H]([C@@]1(C)C(=O)C[C@H]3[C@@H](C1=O)C3(C)C)[C@H](C)C2=O |  |  |  | 5.8 | 5.8 | 210 | 210 | 1220
4 | Nc1nc2c(ncn2COCCO)c(=O)[nH]1 [ACYCLOVIR] | 3.11 | 4.75 |  |  |  |  |  | 
